Measured values reported in ChEMBL document CHEMBL1275350, “First in class, potent, and orally bioavailable NADPH oxidase isoform 4 (Nox4) inhibitors for the treatment of idiopathic pulmonary fibrosis” (J Med Chem, 2010).

Assays:
NADPH oxidase 1 = NADPH oxidase 1 (Homo sapiens, UniProt Q9Y5S8); assay: Inhibition of human NOX1 overexpressed in […] cell membrane assessed as ROS production by cell free assay in presence of NADPH; settings: in the assay text read “T-REx-CHO cell membrane” for “human PMN cell membrane”
How it was run: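 Membranes from T-REx-CHO cells stably co-transfected with human NOX1, p22, NOXA1 and NOXO1, induced with tetracycline (1 μg/mL, 24 h), prepared on a 17/40% sucrose gradient. Incubated in PBS with Amplex Red, HRP and cofactors, then NADPH added. Compound at 1 nM–100 μM, 20 min at 37 °C. Ki by Cheng-Prusoff, at least three experiments in triplicate.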

[1] = biological target: Nitric oxide synthase, endothelial (Homo sapiens) (UniProt P29474); assay: Inhibition of eNOS at 10 uM
[2] = biological target: Tyrosine-protein phosphatase non-receptor type 1 (Homo sapiens) (UniProt P18031); assay: Inhibition of human PTP1B at 10 uM
Cytochrome P450 3A4 = Cytochrome P450 3A4 (Homo sapiens, UniProt P08684); assay: Inhibition of human CYP3A4; assay type: ADME
How it was run: (§1)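 Recombinant human CYP isoforms with isoform-specific probe substrates and NADPH. Compound at 0.1–25 μM, final DMSO 0.3%. Metabolites measured by mass spectrometry, except CYP1A2, which used a fluorescent metabolite. IC50 derived from the decrease in metabolite formation compared with vehicle control.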

[3] = Oral bioavailability in Sprague-Dawley rat at 10 mg/kg; assay type: ADME, organism-based; settings: in vivo
How it was run: (§2)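 Parallel design in male rats, three per group. Group 1: 5 mg/kg iv in EDPW (10% EtOH, 10% DMA, 30% PG, 50% water). Group 2: 10 mg/kg oral in aqueous 0.5% CMC with 0.25% Tween 20. Carotid cannula blood drawn up to 24 h. Plasma measured by LC/MS/MS (LLOQ 1.00 ng/mL), noncompartmental analysis.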

[4] = Tmax in Sprague-Dawley rat at 10 mg/kg, po; assay type: ADME, organism-based; design: dose 10 mg/kg, route oral; settings: in vivo; how it was run: as §2
[5] = Genotoxicity in Salmonella Typhimurium at 100 uM by mini Ames test; assay type: toxicity; settings: salmonella enterica subsp. enterica serovar typhimurium
NADPH oxidase 4 = biological target: T1, NADPH oxidase 4 (Homo sapiens, UniProt Q9NPH5); assay: Inhibition of human NOX4 overexpressed in T-REx-293 cell membrane assessed as ROS production by cell free assay in presence of NADPH; settings: in the assay text read “T-REx-293 cell membrane” for “human PMN cell membrane”
T1 sequence (Q9NPH5 whole entry): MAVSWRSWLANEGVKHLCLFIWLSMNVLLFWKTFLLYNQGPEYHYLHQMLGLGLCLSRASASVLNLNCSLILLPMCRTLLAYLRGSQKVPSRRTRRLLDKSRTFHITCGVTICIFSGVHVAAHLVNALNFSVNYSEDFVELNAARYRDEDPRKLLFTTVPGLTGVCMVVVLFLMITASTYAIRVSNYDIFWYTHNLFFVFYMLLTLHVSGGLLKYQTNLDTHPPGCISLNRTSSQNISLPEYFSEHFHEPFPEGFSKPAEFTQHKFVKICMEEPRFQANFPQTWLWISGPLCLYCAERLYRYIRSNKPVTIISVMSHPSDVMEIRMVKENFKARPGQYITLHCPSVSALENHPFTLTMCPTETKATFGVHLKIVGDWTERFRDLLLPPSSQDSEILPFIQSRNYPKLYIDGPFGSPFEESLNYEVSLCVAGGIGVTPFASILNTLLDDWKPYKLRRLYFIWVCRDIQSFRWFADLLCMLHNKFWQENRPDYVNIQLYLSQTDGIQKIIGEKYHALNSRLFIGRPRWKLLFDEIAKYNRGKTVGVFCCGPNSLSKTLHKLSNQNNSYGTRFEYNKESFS
How it was run: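 hNOX4 T-REx-293 cells induced with tetracycline (1 μg/mL, 24 h), sonicated in sucrose/NaCl/EGTA PBS buffer pH 7.4, membranes taken from a sucrose gradient. NADPH-triggered ROS measured by Amplex Red/HRP in PBS, with compound at 1 nM–100 μM, 20 min at 37 °C. Ki by Cheng-Prusoff from ≥3 triplicate experiments.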

[6] = biological target: Phosphatidylinositol 4,5-bisphosphate 3-kinase catalytic subunit beta isoform (Homo sapiens) (UniProt P42338); assay: Inhibition of PI3Kbeta at 10; settings: concentration not given here
[7] = Inhibition of potassium channel at 10 uM
Mus musculus = assay: Toxicity in mouse up to 1000 mg/kg, po over 2 weeks; assay type: organism-based; design: dose 1000 mg/kg, route oral; settings: in vivo, 336 h
How it was run: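 Dose range finding in mice, given orally for 2 weeks at up to 1000 mg/kg.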

Cytochrome P450 2D6 = Cytochrome P450 2D6 (Homo sapiens, UniProt P10635); assay: Inhibition of human CYP2D6; assay type: ADME; how it was run: as §1
[8] = Inhibition of calcium channel at 10 uM
[9] = biological target: Mitogen-activated protein kinase kinase kinase 5 (Homo sapiens) (UniProt Q99683); assay: Inhibition of human ASK1 at 10 uM
NADPH oxidase 2 = NADPH oxidase 2 (Homo sapiens, UniProt P04839); assay: Inhibition of human NOX2 overexpressed in […] cell membrane assessed as ROS production by cell free assay in presence of NADPH
How it was run: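 Nox2 source: membranes from human polymorphonuclear cells, sonicated and collected at the 17/40% sucrose interface. ROS read by Amplex Red/HRP in PBS after NADPH addition, with compound at 1 nM–100 μM for 20 min at 37 °C. Background taken without membranes or agonist. Ki via Cheng-Prusoff, mean of ≥3 experiments in triplicate.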

[10] = biological target: Nitric oxide synthase, inducible (Homo sapiens) (UniProt P35228); assay: Inhibition of iNOS at 10 uM
[11] = Clearance in Sprague-Dawley rat at 5 mg/kg, iv; assay type: ADME, organism-based; design: dose 5 mg/kg, route intravenous; settings: in vivo
How it was run: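 Parallel design with six male rats: three given 5 mg/kg iv in EDPW (10% EtOH, 10% DMA, 30% PG, 50% water), three given 10 mg/kg orally in aqueous 0.5% CMC with 0.25% Tween 20. Carotid cannula blood sampled up to 24 h. Plasma levels by LC/MS/MS (LLOQ 1.00 ng/mL). Noncompartmental analysis.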

Plasma = assay: Unbound fraction in Sprague-Dawley rat 50% plasma protein; assay type: ADME, cell-free
[12] = biological target: Polyunsaturated fatty acid lipoxygenase ALOX12 (Homo sapiens) (UniProt P18054); assay: Inhibition of human 12-lipoxygenase at 10 uM
[13] = Intrinsic clearance in human liver microsomes assessed as per mg of protein at 0.5 uM; assay type: ADME, Microsome
How it was run: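 Phase I stability assay in pooled liver microsomes (human: male and female; rat: male Sprague-Dawley). Microsomes at 0.5 mg/mL final in 0.1 M phosphate pH 7.4. Compound 0.5 μM final, 0.25% DMSO. Preincubated at 37 °C, reaction started with 1 mM NADPH. Sampled at 0, 5, 15, 30 and 45 min, with a 45 min minus-NADPH control. Methanol quench with internal standard, LC/MS-MS, intrinsic clearance calculated.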

Cytochrome P450 1A2 = Cytochrome P450 1A2 (Homo sapiens, UniProt P05177); assay: Inhibition of human CYP1A2; assay type: ADME; how it was run: as §1
Chain of Cytochrome P450 1A2 (P05177 whole entry): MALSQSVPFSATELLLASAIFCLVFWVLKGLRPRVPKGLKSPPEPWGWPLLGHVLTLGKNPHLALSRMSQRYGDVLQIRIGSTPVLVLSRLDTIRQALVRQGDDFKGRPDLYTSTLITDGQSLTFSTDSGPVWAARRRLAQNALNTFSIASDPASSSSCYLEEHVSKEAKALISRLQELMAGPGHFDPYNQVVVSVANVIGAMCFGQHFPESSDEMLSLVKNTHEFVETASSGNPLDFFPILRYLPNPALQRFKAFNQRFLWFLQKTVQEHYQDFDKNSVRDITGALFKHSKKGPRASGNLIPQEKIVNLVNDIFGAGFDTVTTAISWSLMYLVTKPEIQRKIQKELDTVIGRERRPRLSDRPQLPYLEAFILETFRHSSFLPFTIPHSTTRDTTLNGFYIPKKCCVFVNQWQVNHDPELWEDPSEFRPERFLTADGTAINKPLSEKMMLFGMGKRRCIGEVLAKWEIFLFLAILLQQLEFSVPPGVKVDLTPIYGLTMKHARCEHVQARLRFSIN

Chain of NADPH oxidase 2 (P04839 whole entry): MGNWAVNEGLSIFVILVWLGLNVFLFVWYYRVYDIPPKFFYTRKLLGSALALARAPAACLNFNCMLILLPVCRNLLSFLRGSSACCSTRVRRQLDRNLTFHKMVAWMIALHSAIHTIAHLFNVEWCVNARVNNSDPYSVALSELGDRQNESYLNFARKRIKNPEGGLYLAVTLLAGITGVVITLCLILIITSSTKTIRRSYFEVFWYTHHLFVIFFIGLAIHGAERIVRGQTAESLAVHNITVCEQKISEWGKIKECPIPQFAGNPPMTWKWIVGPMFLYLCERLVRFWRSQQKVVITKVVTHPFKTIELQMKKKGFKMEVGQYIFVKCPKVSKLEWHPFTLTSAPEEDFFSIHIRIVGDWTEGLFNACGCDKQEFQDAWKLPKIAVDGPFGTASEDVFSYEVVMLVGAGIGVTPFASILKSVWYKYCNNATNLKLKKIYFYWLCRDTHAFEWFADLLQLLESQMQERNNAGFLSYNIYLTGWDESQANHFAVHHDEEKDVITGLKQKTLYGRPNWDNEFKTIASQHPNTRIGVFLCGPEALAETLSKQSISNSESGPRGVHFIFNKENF
Chain of Cytochrome P450 2D6 (P10635 whole entry): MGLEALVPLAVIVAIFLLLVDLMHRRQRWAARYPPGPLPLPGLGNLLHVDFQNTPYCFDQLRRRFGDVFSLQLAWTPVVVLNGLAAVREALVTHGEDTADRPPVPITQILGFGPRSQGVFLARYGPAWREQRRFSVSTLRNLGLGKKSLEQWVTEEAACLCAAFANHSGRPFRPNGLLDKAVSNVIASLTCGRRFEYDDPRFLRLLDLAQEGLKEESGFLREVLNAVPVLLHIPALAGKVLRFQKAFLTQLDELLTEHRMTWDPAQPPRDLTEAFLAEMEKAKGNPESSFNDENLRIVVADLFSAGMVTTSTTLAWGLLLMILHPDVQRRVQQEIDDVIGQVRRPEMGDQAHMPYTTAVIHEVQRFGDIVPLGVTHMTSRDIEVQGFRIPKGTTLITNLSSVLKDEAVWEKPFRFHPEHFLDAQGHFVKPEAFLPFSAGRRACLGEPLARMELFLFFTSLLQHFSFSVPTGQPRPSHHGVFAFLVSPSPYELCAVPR
Chain of Mitogen-activated protein kinase kinase kinase 5 (Homo sapiens) (Q99683 whole entry): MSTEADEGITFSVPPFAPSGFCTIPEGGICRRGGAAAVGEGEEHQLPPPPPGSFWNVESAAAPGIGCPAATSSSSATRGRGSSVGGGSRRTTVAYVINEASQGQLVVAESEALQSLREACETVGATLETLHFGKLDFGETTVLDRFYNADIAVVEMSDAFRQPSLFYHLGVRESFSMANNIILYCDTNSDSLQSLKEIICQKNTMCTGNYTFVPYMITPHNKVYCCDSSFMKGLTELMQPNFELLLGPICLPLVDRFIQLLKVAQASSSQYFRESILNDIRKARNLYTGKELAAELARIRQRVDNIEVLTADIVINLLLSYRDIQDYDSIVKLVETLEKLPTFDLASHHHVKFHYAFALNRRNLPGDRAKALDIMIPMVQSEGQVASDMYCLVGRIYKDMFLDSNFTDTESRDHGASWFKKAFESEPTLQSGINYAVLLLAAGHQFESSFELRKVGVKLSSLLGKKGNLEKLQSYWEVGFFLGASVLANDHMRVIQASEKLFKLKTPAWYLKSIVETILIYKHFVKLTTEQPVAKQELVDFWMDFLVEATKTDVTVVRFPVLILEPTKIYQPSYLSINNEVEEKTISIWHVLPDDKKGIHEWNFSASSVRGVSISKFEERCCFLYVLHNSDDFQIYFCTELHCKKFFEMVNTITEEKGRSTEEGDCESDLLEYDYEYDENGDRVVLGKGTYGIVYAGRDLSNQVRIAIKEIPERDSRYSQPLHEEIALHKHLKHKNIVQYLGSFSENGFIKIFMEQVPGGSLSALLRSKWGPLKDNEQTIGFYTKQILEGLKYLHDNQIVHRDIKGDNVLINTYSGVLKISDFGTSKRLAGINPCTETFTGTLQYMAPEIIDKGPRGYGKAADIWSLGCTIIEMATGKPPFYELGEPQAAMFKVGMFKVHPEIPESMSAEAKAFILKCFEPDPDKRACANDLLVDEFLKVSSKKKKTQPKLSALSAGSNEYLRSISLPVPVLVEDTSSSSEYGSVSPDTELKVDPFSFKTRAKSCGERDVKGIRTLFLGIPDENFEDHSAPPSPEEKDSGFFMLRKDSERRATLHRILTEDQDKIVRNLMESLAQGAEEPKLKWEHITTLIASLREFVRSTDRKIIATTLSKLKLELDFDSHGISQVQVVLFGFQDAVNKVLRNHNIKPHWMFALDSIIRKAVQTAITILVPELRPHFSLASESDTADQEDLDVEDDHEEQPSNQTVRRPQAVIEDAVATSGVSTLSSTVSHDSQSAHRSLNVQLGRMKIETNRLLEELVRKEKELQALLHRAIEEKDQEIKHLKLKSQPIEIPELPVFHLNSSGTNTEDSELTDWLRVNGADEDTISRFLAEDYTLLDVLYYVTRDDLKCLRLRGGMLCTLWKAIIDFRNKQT
Chain of Nitric oxide synthase, endothelial (Homo sapiens) (P29474 whole entry, looked up): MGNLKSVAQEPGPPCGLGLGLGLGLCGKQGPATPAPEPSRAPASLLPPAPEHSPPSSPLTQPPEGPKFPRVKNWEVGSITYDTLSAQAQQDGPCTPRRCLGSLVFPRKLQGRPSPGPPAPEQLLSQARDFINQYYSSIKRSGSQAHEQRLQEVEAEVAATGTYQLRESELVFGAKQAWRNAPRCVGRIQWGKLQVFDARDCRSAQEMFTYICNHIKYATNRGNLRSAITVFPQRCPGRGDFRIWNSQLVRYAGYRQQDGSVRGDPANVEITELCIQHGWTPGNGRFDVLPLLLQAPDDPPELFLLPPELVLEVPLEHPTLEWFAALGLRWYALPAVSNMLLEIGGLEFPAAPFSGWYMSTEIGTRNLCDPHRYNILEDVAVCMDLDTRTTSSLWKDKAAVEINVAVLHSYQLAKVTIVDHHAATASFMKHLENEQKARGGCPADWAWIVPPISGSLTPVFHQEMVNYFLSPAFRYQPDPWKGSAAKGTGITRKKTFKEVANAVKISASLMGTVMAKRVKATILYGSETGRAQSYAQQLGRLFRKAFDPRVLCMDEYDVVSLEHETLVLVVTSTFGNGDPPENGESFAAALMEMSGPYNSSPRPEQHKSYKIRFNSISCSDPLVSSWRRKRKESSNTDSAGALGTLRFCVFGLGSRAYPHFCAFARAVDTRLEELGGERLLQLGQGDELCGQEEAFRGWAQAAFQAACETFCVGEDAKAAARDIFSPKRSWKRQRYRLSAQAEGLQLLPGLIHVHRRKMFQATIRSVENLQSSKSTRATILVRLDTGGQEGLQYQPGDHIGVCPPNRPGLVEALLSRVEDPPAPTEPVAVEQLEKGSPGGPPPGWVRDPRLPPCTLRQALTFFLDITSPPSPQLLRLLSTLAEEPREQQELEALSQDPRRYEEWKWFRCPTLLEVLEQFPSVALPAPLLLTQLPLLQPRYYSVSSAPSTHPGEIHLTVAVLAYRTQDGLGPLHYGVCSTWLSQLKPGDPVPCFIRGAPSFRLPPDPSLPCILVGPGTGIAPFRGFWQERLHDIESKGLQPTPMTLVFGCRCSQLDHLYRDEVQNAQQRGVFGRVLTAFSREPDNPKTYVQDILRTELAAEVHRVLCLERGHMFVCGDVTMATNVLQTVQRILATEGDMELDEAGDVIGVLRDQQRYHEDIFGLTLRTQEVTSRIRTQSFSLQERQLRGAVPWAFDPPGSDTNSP
Chain of Cytochrome P450 3A4 (P08684 whole entry, canonical isoform): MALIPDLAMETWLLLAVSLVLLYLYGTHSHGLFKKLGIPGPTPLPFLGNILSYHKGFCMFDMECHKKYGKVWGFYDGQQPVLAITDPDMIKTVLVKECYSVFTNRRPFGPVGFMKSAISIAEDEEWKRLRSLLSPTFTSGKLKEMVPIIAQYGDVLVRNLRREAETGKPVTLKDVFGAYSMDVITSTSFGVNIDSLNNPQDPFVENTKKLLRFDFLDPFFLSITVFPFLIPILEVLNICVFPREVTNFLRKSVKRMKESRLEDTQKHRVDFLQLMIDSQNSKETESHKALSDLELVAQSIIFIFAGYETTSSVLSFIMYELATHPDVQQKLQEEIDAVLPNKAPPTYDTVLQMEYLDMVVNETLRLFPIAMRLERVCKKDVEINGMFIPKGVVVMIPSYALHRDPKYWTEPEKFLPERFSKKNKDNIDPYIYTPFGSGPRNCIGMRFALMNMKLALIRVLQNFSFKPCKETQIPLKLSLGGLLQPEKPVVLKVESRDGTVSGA

Cc1c2c(=O)n(-c3ccccc3Cl)[nH]c2cc(=O)n1Cc1ccccn1
Ki (NADPH oxidase 1): 160 nM
inhibition [1]: 6%
inhibition [2]: 0%
IC50 (Cytochrome P450 3A4): 20900 nM
bioavailability [3]: 54%
Tmax [4]: 1.5 h
Activity [5]: Non-toxic
Ki (NADPH oxidase 4): 165 nM
inhibition [6]: 0%
inhibition [7]: 0%
Activity (Mus musculus): Non-toxic
IC50 (Cytochrome P450 2D6): > 25000 nM
inhibition [8]: 0%
inhibition [9]: 0%
Ki (NADPH oxidase 2): 1530 nM
inhibition [10]: 0%
clearance [11]: 7.83 mL/min/kg
Fu (Plasma): 20.5%
inhibition [12]: 2%
microsomal CLint at 0.5 µM [13]: 24.8 µL/min/mg
IC50 (Cytochrome P450 1A2): > 25000 nM
